Test results published in ChEMBL document CHEMBL5136969, “A niclosamide-tobramycin hybrid adjuvant potentiates cefiderocol against P. aeruginosa” (2021).
In brackets after ≈: the same amount, converted by molar mass.

Assays:
Type in all cases: functional
[1] = test system: Staphylococcus epidermidis; experiment: Antibacterial activity against methicillin-resistant Staphylococcus epidermidis 61589 assessed as reduction in bacterial growth after 18 hrs by microbroth dilution method
Outline: (§1)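 Broth microdilution per CLSI in Mueller-Hinton broth (MHB). Overnight cultures were adjusted to 0.5 McFarland in saline, diluted 1:50 in MHB, and added at about 5 × 10^5 CFU/mL final to equal volumes of 2-fold serial dilutions of agent. Incubation was 18 h at 37 °C. MIC was the lowest concentration with no visible turbidity, confirmed by absorbance at 590 nm.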

Enterococcus faecium = experiment: Antibacterial activity against Enterococcus faecium ATCC 27270 assessed as reduction in bacterial growth after 18 hrs by microbroth dilution method
Outline: (§2)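 CLSI microbroth dilution in MHB. Overnight cultures were adjusted to 0.5 McFarland in saline, diluted 1:50, and inoculated at about 5 × 10^5 CFU/mL. Agents were 2-fold serially diluted and incubated 18 h at 37 °C. MIC is the lowest concentration without visible turbidity, confirmed by absorbance at 590 nm. Medium with and without cells served as controls.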

Enterococcus faecalis = experiment: Antibacterial activity against Enterococcus faecalis ATCC 29212 assessed as reduction in bacterial growth after 18 hrs by microbroth dilution method; outline: as §2
Acinetobacter baumannii = experiment: Antibacterial activity against Acinetobacter baumannii ATCC 17978 assessed as reduction in bacterial growth after 18 hrs by microbroth dilution method; outline: as §2
Staphylococcus aureus [2] = experiment: Antibacterial activity against methicillin-resistant Staphylococcus aureus ATCC 33592 assessed as reduction in bacterial growth after 18 hrs by microbroth dilution method; outline: as §1
Pseudomonas aeruginosa = experiment: Antibacterial activity against Pseudomonas aeruginosa PAO1 assessed as reduction in bacterial growth after 18 hrs by microbroth dilution method
Outline: (§3)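 CLSI broth microdilution. Overnight cultures were adjusted in saline to 0.5 McFarland, diluted 1:50 in Mueller-Hinton broth (MHB), and inoculated at about 5 × 10^5 CFU/mL. Agents were 2-fold serially diluted in MHB, mixed 1:1 with inoculum, and held at 37 °C for 18 h. MIC was the lowest concentration with no visible turbidity, confirmed at 590 nm.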

Staphylococcus aureus [3] = experiment: Antibacterial activity against Staphylococcus aureus ATCC 29213 assessed as reduction in bacterial growth after 18 hrs by microbroth dilution method; outline: as §3
Escherichia coli = experiment: Antibacterial activity against Escherichia coli ATCC 25922 assessed as reduction in bacterial growth after 18 hrs by microbroth dilution method; outline: as §2

SMILES	MIC [1] [µg/mL]	MIC (Enterococcus faecium) [µg/mL]	MIC (Enterococcus faecalis) [µg/mL]	MIC (Acinetobacter baumannii) [µg/mL]	MIC (Staphylococcus aureus [2]) [µg/mL]	MIC (Pseudomonas aeruginosa) [µg/mL]	MIC (Staphylococcus aureus [3]) [µg/mL]	MIC (Escherichia coli) [µg/mL]
O=C(Nc1ccc([N+](=O)[O-])cc1Cl)c1cc(Cl)ccc1O [NICLOSAMIDE]	1 (≈ 3.06 µM)	2 (≈ 6.11 µM)	2 (≈ 6.11 µM)	> 128	0.25 (≈ 0.764 µM)	> 128	1 (≈ 3.06 µM)	> 128
NC[C@H]1O[C@H](O[C@H]2[C@H](O)[C@@H](O[C@H]3O[C@H](CO)[C@@H](O)[C@H](N)[C@H]3O)[C@H](N)C[C@@H]2N)[C@H](N)C[C@@H]1O [TOBRAMYCIN]	8 (≈ 17.1 µM)	16 (≈ 34.2 µM)	8 (≈ 17.1 µM)	0.5 (≈ 1.07 µM)	2 (≈ 4.28 µM)	0.5 (≈ 1.07 µM)	0.5 (≈ 1.07 µM)	2 (≈ 4.28 µM)
